ChEMBL document CHEMBL1154674, “Synthesis and evaluation of three 18F-labeled aminophenylbenzothiazoles as amyloid imaging agents” (J Med Chem, 2009)
Values belong to the compound of their own block, whether it stands above or below them.

Legend:
Assay type in all cases: ADME, organism-based, Macaca mulatta
[1] = Drug level in normal rhesus monkey parietal cortex assessed as standard uptake value at 96.3 MBq, iv after 175 mins by microPET; details: in vivo
[2] = Drug level in normal rhesus monkey thalamus assessed as standard uptake value at 96.3 MBq, iv after 37.5 mins by microPET; details: in vivo, 0.625 h
[3] = Drug level in normal rhesus monkey thalamus assessed as standard uptake value at 96.3 MBq, iv after 52.5 mins by microPET; details: in vivo, 0.875 h
[4] = Drug level in normal rhesus monkey pons assessed as standard uptake value at 96.3 MBq, iv after 65 mins by microPET; details: in vivo
[5] = Drug level in normal rhesus monkey parietal cortex assessed as standard uptake value at 96.3 MBq, iv after 0.5 mins by microPET; details: in vivo
[6] = Drug level in normal rhesus monkey frontal cortex assessed as standard uptake value at 96.3 MBq, iv after 12 mins by microPET; details: in vivo, 0.2 h
[7] = Drug level in normal rhesus monkey frontal cortex assessed as standard uptake value at 96.3 MBq, iv after 115 mins by microPET; details: in vivo
[8] = Drug level in normal rhesus monkey pons assessed as standard uptake value at 109.4 MBq, iv after 1.5 mins by microPET; details: in vivo, 0.025 h
[9] = Drug level in normal rhesus monkey pons assessed as standard uptake value at 109.4 MBq, iv after 47.5 mins by microPET; details: in vivo
[10] = Drug level in normal rhesus monkey cerebellum assessed as standard uptake value at 109.4 MBq, iv after 75 mins by microPET; details: in vivo, 1.25 h
Procedure, shortened: (§1)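 One normal rhesus monkey received each tracer via the vena saphena, with 1 day between injections. Dynamic μPET ran 180 min for 18F tracers (5×60 s, 5×120 s, 9×300 s, 12×600 s) and 90 min for the 11C tracer (5×60 s, 5×120 s, 9×300 s, 3×600 s). Filtered back-projection reconstruction (RAMP filter) was used. Time-activity curves were drawn to give regional SUV.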

[11] = Drug level in normal rhesus monkey frontal cortex assessed as standard uptake value at 109.4 MBq, iv after 0.875 mins by microPET; details: in vivo, 52 s
[12] = Drug level in normal rhesus monkey frontal cortex assessed as standard uptake value at 109.4 MBq, iv after 6.5 mins by microPET; details: in vivo
[13] = Drug level in normal rhesus monkey frontal cortex assessed as standard uptake value at 109.4 MBq, iv after 22.5 mins by microPET; details: in vivo, 0.375 h
Procedure, shortened: (§2)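 Single normal rhesus monkey; each tracer given iv via the vena saphena, with 1 day between tracer injections. Dynamic μPET ran 180 min (5×60 s, 5×120 s, 9×300 s, 12×600 s). Images were reconstructed by filtered back projection with a RAMP filter. Regional time-activity curves were expressed as SUV.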

[14] = Drug level in normal rhesus monkey thalamus assessed as standard uptake value at 109.4 MBq, iv after 69 mins by microPET; details: in vivo, 1.15 h
[15] = Drug level in normal rhesus monkey frontal cortex assessed as standard uptake value at 109.4 MBq, iv after 117 mins by microPET; details: in vivo, 1.95 h
[16] = Drug level in normal rhesus monkey white matter assessed as standard uptake value at 109.4 MBq, iv after 22.5 mins by microPET; details: in vivo, 0.375 h
[17] = Drug level in normal rhesus monkey white matter assessed as standard uptake value at 109.4 MBq, iv after 75 mins by microPET; details: in vivo, 1.25 h
[18] = Drug level in normal rhesus monkey parietal cortex assessed as standard uptake value at 109.4 MBq, iv after 111 mins by microPET; details: in vivo
[19] = Drug level in normal rhesus monkey parietal cortex assessed as standard uptake value at 81.2 MBq, iv after 0.5 mins by microPET; details: in vivo
[20] = Drug level in normal rhesus monkey parietal cortex assessed as standard uptake value at 81.2 MBq, iv after 37.5 mins by microPET; details: in vivo, 0.625 h
[21] = Drug level in normal rhesus monkey parietal cortex assessed as standard uptake value at 81.2 MBq, iv after 175 mins by microPET; details: in vivo
[22] = Drug level in normal rhesus monkey white matter assessed as standard uptake value at 81.2 MBq, iv after 37.5 mins by microPET; details: in vivo, 0.625 h
[23] = Drug level in normal rhesus monkey frontal cortex assessed as standard uptake value at 81.2 MBq, iv after 1.5 mins by microPET; details: in vivo, 0.025 h; procedure, shortened: as §2
[24] = Drug level in normal rhesus monkey frontal cortex assessed as standard uptake value at 81.2 MBq, iv after 10 mins by microPET; details: in vivo; procedure, shortened: as §2
[25] = Drug level in normal rhesus monkey cerebellum assessed as standard uptake value at 81.2 MBq, iv after 0.5 mins by microPET; details: in vivo
Procedure, shortened: (§3)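 One normal rhesus monkey, each tracer given iv via the vena saphena (81.2, 96.3 or 109.4 MBq), with 1 day between tracer injections. Dynamic brain μPET over 180 min used frames of 5 × 60 s, 5 × 120 s, 9 × 300 s and 12 × 600 s. Images were reconstructed by filtered back projection with a RAMP filter. Regional time-activity curves were expressed as SUV.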

[26] = Drug level in normal rhesus monkey cerebellum assessed as standard uptake value at 81.2 MBq, iv after 14 mins by microPET; details: in vivo; procedure, shortened: as §3
[27] = Drug level in normal rhesus monkey cerebellum assessed as standard uptake value at 152.9 MBq, iv after 22.5 mins by microPET; details: in vivo, 0.375 h; procedure, shortened: as §1
[28] = Drug level in normal rhesus monkey cerebellum assessed as standard uptake value at 152.9 MBq, iv after 57.5 mins by microPET; details: in vivo; procedure, shortened: as §1
[29] = Drug level in normal rhesus monkey frontal cortex assessed as standard uptake value at 152.9 MBq, iv after 57.5 mins by microPET; details: in vivo
Procedure, shortened: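 Single normal rhesus monkey; tracer given iv via the vena saphena, 1 day apart from the other tracer injections. Dynamic μPET ran 90 min (5×60 s, 5×120 s, 9×300 s, 3×600 s). Images were reconstructed by filtered back projection with a RAMP filter. Regional time-activity curves were expressed as SUV.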

[30] = Drug level in normal rhesus monkey white matter assessed as standard uptake value at 152.9 MBq, iv after 2.5 mins by microPET; details: in vivo
[31] = Drug level in normal rhesus monkey white matter assessed as standard uptake value at 152.9 MBq, iv after 32.5 mins by microPET; details: in vivo
[32] = Drug level in normal rhesus monkey white matter assessed as standard uptake value at 152.9 MBq, iv after 37.5 mins by microPET; details: in vivo, 0.625 h
[33] = Drug level in normal rhesus monkey white matter assessed as standard uptake value at 152.9 MBq, iv after 52.5 mins by microPET; details: in vivo, 0.875 h
[34] = Drug level in normal rhesus monkey thalamus assessed as standard uptake value at 152.9 MBq, iv after 47.5 mins by microPET; details: in vivo
[35] = Drug level in normal rhesus monkey parietal cortex assessed as standard uptake value at 152.9 MBq, iv after 27.5 mins by microPET; details: in vivo
[36] = Drug level in normal rhesus monkey parietal cortex assessed as standard uptake value at 152.9 MBq, iv after 75 mins by microPET; details: in vivo, 1.25 h

SUV [1]: 1.17 | SUV [2]: 2.33 | SUV [3]: 2.26 | SUV [4]: 1.83 | SUV [5]: 0.65 | SUV [6]: 1.99 | SUV [7]: 1.66
SMILES: CN(C)c1ccc2nc(-c3ccc([18F])cc3)sc2c1

SUV [8]: 2.87 | SUV [9]: 4.7 | SUV [10]: 2.92 | SUV [11]: 1.73 | SUV [12]: 5.35 | SUV [13]: 5.16 | SUV [14]: 5.32 | SUV [15]: 4.28 | SUV [16]: 3.04 | SUV [17]: 3.63 | SUV [18]: 3.59
SMILES: Nc1ccc2nc(-c3ccc([18F])cc3)sc2c1

SUV [19]: 0.924 | SUV [20]: 3.965 | SUV [21]: 2.528 | SUV [22]: 3.78 | SUV [23]: 3.245 | SUV [24]: 5.813 | SUV [25]: 0.735 | SUV [26]: 2.614
SMILES: CNc1ccc2nc(-c3ccc([18F])cc3)sc2c1

SUV [27]: 1.502 | SUV [28]: 0.764 | SUV [29]: 0.692 | SUV [30]: 0.752 | SUV [31]: 1.12 | SUV [32]: 1.095 | SUV [33]: 0.937 | SUV [34]: 1.161 | SUV [35]: 1.221 | SUV [36]: 0.682
SMILES: [11CH3]Nc1ccc(-c2nc3ccc(O)cc3s2)cc1 [PITTSBURGH COMPOUND B]
